Data on 7 compounds can be found in PMC5575737 (Bioorganic & medicinal chemistry letters, 2017).

As a reminder, the TGI is the concentration at which net growth stops. Read a low TGI as more potent growth arrest. In general, GI50 refers to the concentration at which growth is held to half of that of the control. High values mean less potent growth inhibition, low ones more potent growth inhibition. One may read the IC50 as the concentration needed to halve the response being measured.

One data set deals with NCI-H460. Kind of data set: NCI-60 five-dose assay. It is filed as cell-based, human. The method, boiled down: (§1)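 The NCI DTP ran the NCI-60 five-dose screen. Cells were exposed to the test compound at 10 nM, 100 nM, 1 μM, 10 μM and 100 μM. Read-outs were growth inhibition by 50% (GI50), total growth inhibition (TGI) and 50% lethal concentration (LC50), each relative to control cells.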

Data set [1] in a line: Solubility in water, water/DMSO and 2-HPβCD solutions. It is filed as physicochemical. Particulars: for behaviour on addition of water to the DMSO solution: final 1% DMSO in water.
Data set [2] has as its system four NSCLC lines (NCI-H460, NCI-H1975, A549, HCC827). Kind of data set: MTT cell viability assay, all four lines. It is filed as cell-based. Particulars: 72 h, read-out: IC50 values, range over four NSCLC lines. The method, boiled down:
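Cells were exposed for 72 h, then viability was read by MTT. Test compound was dissolved in DMSO and diluted with water to 1% DMSO, giving at most 0.032% DMSO final in medium. A parallel run used stock in 10% (w/v) 2-HPβCD (≤0.008% final), with 0.008% 2-HPβCD vehicle controls. Cisplatin was dissolved in water. IC50 was the concentration giving 50% loss of viability versus control cells.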
(Tetrazolium dyes change colour on reduction, which living cells bring about.)

The next data set deals with NCI-H226. Kind of data set: NCI-60 five-dose assay. It is filed as cell-based, human. The essentials: as §1
The test system of the next data set is HOP-62. Kind of data set: NCI-60 five-dose assay. The data set is classed as cell-based, human. The essentials: as §1
Another data set concerns nine NSCLC lines. Put plainly: NCI-60 one-dose assay, average. It is filed as cell-based, human. Particulars: average over the NSCLC lines tested; single dose 10 μM. The method, boiled down: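 The NCI DTP ran the NCI-60 one-dose screen. Cells were plated at densities matched to doubling rate and incubated overnight, then exposed to 10 μM test compound for […]. Growth percentage came from protein density at the end versus the start of exposure. Values were averaged across the nine NSCLC lines.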

The subject of the next data set is HOP-92. Kind of data set: NCI-60 five-dose assay. The data set is classed as cell-based, human. The essentials:
as §1

The test system of the next data set is EKVZ. Put plainly: NCI-60 five-dose assay. It is filed as cell-based, human. The method, boiled down: as §1
A further data set concerns NCI-H522. Put plainly: NCI-60 five-dose assay. It is filed as cell-based, human. The method, boiled down:
as §1

The next data set relates to A549/ATCC. Put plainly: NCI-60 five-dose assay. It is filed as cell-based, human. The essentials:
as §1

The subject of data set [3] is H460 cells. Kind of data set: JC-1 mitochondrial membrane potential assay. It is filed as cell-based.
In the next data set the test system is DNA. Kind of data set: DNA interaction: viscosity and fluorescent intercalator displacement assays. It is filed as binding.
For another data set, the system named is C57BL/6 mice. Kind of data set: Preliminary in vivo toxicity study.
Data set [4] relates to H460 cells. Kind of data set: Annexin V apoptosis assay. It is filed as cell-based. The essentials:
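H460 cells in 6-well plates were treated with the test compound in 10% (w/v) 2-HPβCD aqueous solution or in DMSO. Controls were 2-HPβCD vehicle and cisplatin. Cells were stained with Annexin V-FITC plus propidium iodide and imaged by fluorescence microscopy (20× objective) at 12, 14, 17 and 20 h. Read-outs were green versus green+red fluorescence and membrane blebbing.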

Data set [5] has as its system H460 cells. Particulars: cited from earlier work.

With `CCCCc1n(Cc2ccc3ccccc3c2)cc[n+]1Cc1ccc2ccccc2c1.[Br-]` [Compound 4], the TGI turned out to be 2820 nM in the data set with NCI-H460; 2930 nM in the data set with NCI-H226; 2750 nM in the data set on HOP-62; 2350 nM in the data set with HOP-92; 3470 nM in the data set with EKVZ (EKVZ); 1890 nM with NCI-H522. The same compound gave a TGI in the data set with A549/ATCC (A549/ATCC) of 3240 nM. Also, the GI50 amounted to 1250 nM with NCI-H460 (Homo sapiens); 1350 nM in the data set with NCI-H226 (Homo sapiens); 1290 nM in the data set on HOP-62 (Homo sapiens); 844 nM in the data set on HOP-92 (Homo sapiens); 1350 nM with EKVZ (Homo sapiens); 491 nM in the data set on NCI-H522 (Homo sapiens). Moreover, in the data set with A549/ATCC (Homo sapiens, A549), growth was halved (GI50) at 1670 nM. Moreover, the “behaviour on addition of water to the DMSO solution” value (“behaviour on addition of water” below) in data set [1] is “slight precipitation”. In addition, the IC50 in data set [2] lay in the range of 660 to 3500 nM. Moreover, the “Growth % Average” value in the data set on nine NSCLC lines is reported as −1.36%.

In the case of `CCCc1n(Cc2ccc3ccccc3c2)cc[n+]1Cc1ccc2ccccc2c1.[Br-]` [Compound 3], in data set [1], the “behaviour on addition of water” value is listed as “remained soluble”. In addition, the IC50 in [2] lay within 660 to 3500 nM. In the data set on nine NSCLC lines, the “Growth % Average” value came to 2.33%.

As for `CCc1n(Cc2ccc3ccccc3c2)cc[n+]1Cc1ccc2ccccc2c1.[Br-]` [Compound 2], the “behaviour on addition of water” value in data set [1] is recorded as “remained soluble”. The IC50 in data set [2] lay in the range of 660 to 3500 nM. The “red fluorescence (J-aggregates, intact MMP)” value with H460 cells [3] (20 μM, 1 hour versus 15 minutes) is given as “apparent decrease in intensity”; in the data set with H460 cells [3] (40 μM, 30 minutes) it was “minimal red fluorescence”; in the data set on H460 cells [3] (40 μM, 1 hour and 2.5 hours), “minimal red fluorescence”. In the data set with nine NSCLC lines, the “Growth % Average” value was 4.18%. Besides, in the data set with DNA, the “interaction with DNA” value is recorded as “little to no interaction with DNA”. The “clinical observation the day after the second injection” value in the data set with C57BL/6 mice (15 mg/kg IP on day fourteen, two surviving mice) is recorded as “both animals were sacrificed due to lethargic movement”. Besides, the “body weight after first injection” value with C57BL/6 mice (20 mg/kg IP) is given as “sharp decrease in weight”. The mortality result in the data set on C57BL/6 mice (20 mg/kg IP on day zero in 20% 2-HPβCD, day two) was “one mouse from the experimental group was found deceased”. In addition, in the data set on C57BL/6 mice (20 mg/kg then 15 mg/kg IP), the overall toxicity result is recorded as “quite toxic at the doses administered”. Also, in the data set on C57BL/6 mice (after second injection, 15 mg/kg IP on day fourteen), the average weight loss result is recorded as “around 6%”. Also, the “time at which strong green fluorescence (Annexin V-FITC) was observed” value with H460 cells [4] (40 μM, water/DMSO solution) was found to be 1 h. The entries for the “time of treatment at which blebbing occurs” value with H460 cells [4] (2-HPβCD vehicle) and in the data set on H460 cells [4] (DMSO vehicle) were 14 h and 3 h, respectively. Further, the “mode of cell death” value with H460 cells [4] (DMSO or 2-HPβCD vehicle, two independent trials) was “causes apoptosis”.

For the compound `CC(C)c1n(Cc2ccc3ccccc3c2)cc[n+]1Cc1ccc2ccccc2c1.[Br-]` [Compound 5], in data set [1] (10% 2-HPβCD by weight in water), the “solubility in 2-HPβCD solution” value is on record as “mostly soluble”. In data set [1], the “behaviour on addition of water” value is reported as “remained soluble”. Also, in [2], the IC50 was 660 to 3500 nM.

`Cc1n(Cc2ccc3ccccc3c2)cc[n+]1Cc1ccc2ccccc2c1.[Br-]` [Compound 1]: in data set [1], the “behaviour on addition of water” value is reported as “slight precipitation”. Further, the IC50 in [2] lay within 660 to 3500 nM. The “Growth % Average” value with nine NSCLC lines amounted to 21.19%.

Regarding `N#CC(C#N)=NNc1cccc(Cl)c1` [CCCP, carbonylcyanide m-chlorophenylhydrazone, reference compound], the “mitochondrial potential versus media control cells” value with H460 cells [3] (positive control) was “mitochondria potential was decreased”.

Take `Clc1c(Cl)[n+](Cc2ccc3ccccc3c2)cn1Cc1ccc2ccccc2c1.[Br-]` [IS23, 4,5-dichloro-1,3-bis(naphthalen-2-ylmethyl)imidazolium bromide]: the “time of morphological changes (cell shrinkage, rounding, detachment)” value in the data set on H460 cells [5] was “within the first hour”.
